Screens from PubChem.
NPY-Y2 antag = blocks the human neuropeptide Y Y2 receptor; AID 793; NPY-Y2 expressing cells, antagonist mode; inhibition, % at 2.7 µM; P49146; 0.99% of 140,000 active; in the data active = inhibition above about 17%;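 also: 0% = vehicle with agonist challenge and 100% = reference antagonist with challenge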
Target sequence (P49146 whole entry, looked up): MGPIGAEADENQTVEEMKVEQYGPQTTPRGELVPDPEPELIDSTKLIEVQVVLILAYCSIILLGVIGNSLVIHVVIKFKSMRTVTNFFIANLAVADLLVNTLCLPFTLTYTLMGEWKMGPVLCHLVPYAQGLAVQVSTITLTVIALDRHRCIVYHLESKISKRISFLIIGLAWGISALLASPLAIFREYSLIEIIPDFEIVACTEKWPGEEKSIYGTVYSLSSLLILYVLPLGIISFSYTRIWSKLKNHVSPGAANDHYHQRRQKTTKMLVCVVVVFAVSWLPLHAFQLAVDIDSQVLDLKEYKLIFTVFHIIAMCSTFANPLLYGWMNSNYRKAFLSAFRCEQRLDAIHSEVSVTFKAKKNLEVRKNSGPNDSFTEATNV
S1P4 antagonist = antagonists of human S1P4 receptor. S1P4-expressing cells, antagonist mode, reporter read-out. 0.26% of 220,000 active. inhibition, % at 4.98 µM; in the data active = inhibition above about 29%;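 also: 0% = wells stimulated with agonist and 100% = vehicle wells without agonist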
NPY2 pot ag = human NPY-Y2 potentiation or agonism, primary screen; P49146; cells expressing NPY-Y2, potentiator/agonist read-out; activation, % at 3.6 µM; 0.45% of 220,000 active; AID 1359; in the data active = activation above about 27%;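 also: cells stimulated with NPY near EC25 plus isoproterenol at EC100; 0% = vehicle plus submaximal agonist and 100% = vehicle plus saturating agonist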
NPY1 pot ag = potentiates or activates human NPY-Y1 receptor. NPY-Y1 expressing cells, potentiator/agonist activation. activation, % at 3.6 µM. P25929. 0.37% of 220,000 active; in the data active = activation above about 33%, passing the limit was not always enough;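 also: cells stimulated with NPY at EC10 then isoproterenol at EC100; 0% = low agonist plus stimulus and 100% = saturating agonist plus stimulus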
NPY Y1 blocker = antagonists of human neuropeptide Y receptor Y1; AID 1040; inhibition, % at 3.6 µM; HEK293-CNG Y1 cells, membrane potential fluorescence; NPY at EC95, then isoproterenol; 1% of 200,000 active; P25929;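 active = inhibition above the campaign mean inhibition of all tested compounds plus 3 SD, cut at about 20% in these data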;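 also: 0% = DMSO wells given NPY plus isoproterenol and 100% = isoproterenol alone without NPY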
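Material: HEK293 cells co-expressing NPY Y1 receptor and cyclic-nucleotide gated channel. Timing: compound incubation 1 h at room temperature, readout 45 min post-stimulation. Signal: fluorescence, membrane potential probe.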
S1P4 ag = human S1P4 receptor agonism; AID 1509; 0.35% of 220,000 active; O95977; activation, % at 4.98 µM; S1P4-expressing cell line, agonist reporter assay; in the data active = activation above about 11%;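 also: 0% = DMSO vehicle and 100% = reference agonist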
S1P4 agonist cf = confirmation of human S1P4 receptor agonists; 7% of 740 active; AID 1523; S1P4 agonist cell-based reporter assay; shares compounds with S1P4 ag; activation, % at 4.98 µM; in the data active = activation above about 12%;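 also: 0% = vehicle and 100% = full reference agonist response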
S1P1 agonist = human S1P1 agonism as S1P4 agonist counter-screen; shares compounds with S1P4 ag; S1P1 agonist cell-based assay, activation; activation, % at 4.98 µM; 4% of 740 active; AID 1563; in the data active = activation above about 21%;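 also: 0% = vehicle wells and 100% = reference agonist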
* hit, by the source's call; nt = no result given. Compounds with a hit are over-represented: about 2.4% of the library has one in this group of screens.

SMILES | NPY-Y2 antag | S1P4 antagonist | NPY2 pot ag | NPY1 pot ag | NPY Y1 blocker | S1P4 ag | S1P4 agonist cf | S1P1 agonist
COc1cc(Br)cc(C=Nc2cccc(C(F)(F)F)c2)c1O | 3 | -15 | -4 | -16 | -4 | 13* | 0 | 2
COCCn1c(=O)sc2ccccc2c1=O | nt | -18 | -2 | -4 | 0 | 27* | -1 | -2
O=C(c1ccc(NS(=O)(=O)c2cccc3cccnc23)cc1)N1CCCCC1 | nt | 5 | -5 | -1 | -3 | 23* | -1 | -4
CC(=O)OCC1(C)CN(c2ccccc2)N(C(=O)c2ccc(C(C)(C)C)cc2)C1=O (configuration not stated) | nt | 3 | 4 | -7 | 4 | 25* | -2 | -5
Cc1ccc(C(=O)NCC(=O)NCC(=O)OCc2ccc(F)cc2)cc1 | nt | 3 | -3 | -2 | 3 | -1 | nt | nt
COc1ccc(-n2c(-c3ccccc3)nnc2-c2ccc(Cl)cc2)cc1 | 11 | 12 | -13 | -12 | 8 | -1 | nt | nt
CC(=O)Nc1ccc(OC(F)(F)C(F)F)c(NC(C)=O)c1 | -2 | 6 | 3 | -6 | 2 | -1 | nt | nt
COc1cccc(C2C3=C(CCCC3=O)NC3=C2C(=O)c2ccccc23)c1 (configuration not stated) | nt | -12 | -4 | 9 | -3 | 13* | -2 | -5
O=C(C1CCCN(CCCc2ccccc2)C1)N1CCCCCC1 (configuration not stated) | 6 | -4 | -1 | 19 | 0 | 1 | nt | nt
O=S(=O)(/C=C/c1ccccc1)N1CCN(c2nc(-c3cccnc3)nc3ccccc23)CC1 | nt | -19 | -18 | -34 | 3 | 1 | nt | nt
O=C(Nc1nnc(-c2ccc3c(c2)CCCC3)o1)c1ccccc1Cl | 4 | -9 | -5 | -5 | 9 | -1 | nt | nt
CCCN(CCC)C(=O)CC(c1ccccc1)c1cc(C)ccc1O (configuration not stated) | 5 | -8 | -10 | 10 | 5 | 51* | -2 | 2
C=CCn1c(=N)c(C(=O)NCCCOC)cc2c(=O)n3ccccc3nc21 | 4 | -13 | -6 | -2 | 12 | 11* | 8 | 9
CC1CCN(C(=O)Cn2c(=O)n(Cc3ccc4c(c3)OCO4)c(=O)c3ccccc32)CC1 | 6 | -1 | -2 | 7 | 5 | 2 | nt | nt
O=C(NNc1c2ccccc2nc2ccccc12)C12CC3CC(CC(C3)C1)C2 | nt | -15 | -13 | 46 | nt | 13* | -2 | -3
Oc1ccc(Nc2nc(N3CCCC3)c3ccccc3n2)cc1 | 3 | -18 | -7 | -5 | 2 | 0 | nt | nt
COC(=O)/C(=N/Nc1ccccc1OC)N1CCCc2ccccc21 | nt | 14 | -55 | -24 | nt | -1 | nt | nt
CCN(CC)C(=O)Cn1cc(C(=O)C(=O)NCc2ccco2)c2ccccc21 | nt | 1 | 2 | 2 | 2 | 13* | -1 | 4
CCCC(=O)Nc1ccc(-c2nc3cc(C)c(C)cc3o2)cc1 | 2 | 5 | -12 | 12 | 0 | 13* | 0 | -4
N#CCCN(/N=C/c1cccnc1)C1=NS(=O)(=O)c2ccccc21 | nt | -4 | 4 | 10 | 4 | 47* | -1 | 3
COc1ccc(S(=O)(=O)n2nc(C)cc2C)c(C)c1C | 2 | 0 | 10 | 10 | 4 | 48* | -2 | -4
O=c1c2ccccc2sn1-c1ccccc1 | 1 | 9 | -5 | -14 | -5 | 1 | nt | nt
COc1ccccc1C(=O)NC(=S)Nc1ccc(N2CCOCC2)c(Cl)c1 | nt | -5 | -12 | 21 | 1 | 36* | 2 | 81*
CCCCNS(=O)(=O)c1ccc2c(c1)oc(=O)n2CC(=O)OCC | -1 | -4 | 2 | 17 | -3 | -1 | nt | nt
C=CCc1c(O)c(CC)cc2c(C)cc(=O)oc12 | nt | -8 | -12 | -13 | nt | 28* | 6 | 7
SMILES | NPY-Y2 antag | S1P4 antagonist | NPY2 pot ag | NPY1 pot ag | NPY Y1 blocker | S1P4 ag | S1P4 agonist cf | S1P1 agonist
CC(C)OCCCn1c(=NC(=O)c2cccs2)c(C#N)cc2c(=O)n3ccccc3nc21 | nt | 7 | -8 | 0 | nt | 19* | 4 | 8
CCOCCCn1c(=NC(C)=O)c(C#N)cc2c(=O)n3cccc(C)c3nc21 | nt | -9 | 1 | -11 | nt | 12* | 2 | 28*
COCCn1c(=NC(=O)c2ccc3c(c2)OCCO3)sc2cc(S(N)(=O)=O)ccc21 | nt | -4 | -18 | 10 | 3 | 16* | -1 | -6
COC(=O)C1=CN(C2CC2)C=C(C(=O)OC)C1c1ccc(C(=O)OC)cc1 | 6 | -39 | -14 | -15 | 0 | 2 | nt | nt
COc1ccc(NC(=S)N2CCC(C(O)(c3ccccc3)c3ccccc3)CC2)cc1 | 1 | 0 | -26 | -7 | 2 | 0 | nt | nt
COc1cccc(NC(=S)/C(=C(\[O-])c2cc(C)n(-c3ccccc3F)c2C)[n+]2ccc(N(C)C)cc2)c1 | nt | 4 | -12 | 4 | 2 | 2 | nt | nt
COc1cccc(NC(C(=O)Nc2cccc(C(C)=O)c2)c2ccccc2)c1 (configuration not stated) | 0 | -15 | 5 | -7 | 9 | 14* | -2 | 2
Cc1ccccc1NS(=O)(=O)c1cc(OCC(N)=O)c(C)cc1Cl | nt | 1 | 2 | 11 | -9 | 15* | -2 | -4
O=C(COc1ccc2ccccc2c1)NNC(=O)Cc1ccccc1 | 3 | -2 | -9 | -18 | 6 | 13* | -2 | -1
CC(Nc1cccnc1)=C(C#N)C#N | nt | -8 | 3 | 1 | 4 | 12* | -3 | 15
CC(C)CN1C(=O)c2ccc(NC(=O)Cc3ccccc3)cc2C1=O | nt | -6 | 2 | 8 | 0 | 0 | nt | nt
Cc1ccc(C2CC(C(F)(F)F)n3nc(C(=O)Nc4c(C)n(C)n(-c5ccccc5)c4=O)cc3N2)cc1 (configuration not stated) | nt | -5 | 0 | 6 | 4 | 1 | nt | nt
COc1cccc(CNc2cccc(C(F)(F)F)c2)c1O | nt | 6 | 2 | -1 | 13 | 17* | -2 | -4
O=c1c2ccccc2nc(N2CCN(c3ccccc3)CC2)n1Cc1ccccc1 | 12 | -4 | -24 | -31 | 8 | -2 | nt | nt
COC(=O)c1nn(-c2ccc(OC)cc2)c(=O)cc1O | nt | -9 | -6 | 0 | 6 | 1 | nt | nt
O=c1ccc(NS(=O)(=O)c2ccccc2)cn1Cc1ccc(Cl)c(Cl)c1 | 0 | -15 | -15 | -23 | -8 | -2 | nt | nt
CCN(CC)CCCN(Cc1cc2cc3c(cc2[nH]c1=O)OCO3)C(=S)Nc1ccccc1 | nt | -21 | -10 | -3 | 11 | 0 | nt | nt
CCOc1ccc2cc(/C=C/C(=O)c3ccco3)c(Cl)nc2c1 | 5 | 3 | -4 | -23 | 1 | -2 | nt | nt
CCc1ccc(NC(=O)N(CCN2CCOCC2)C2CCN(C(C)=O)CC2)cc1 | -1 | -17 | 11 | 3 | -1 | 16* | -2 | 2
Cc1nc(N2CCOCC2)c2oc3ccccc3c2n1 | -2 | -7 | 1 | -8 | 5 | 0 | nt | nt
